Assay [1] concerns the target T1, Enoyl-[acyl-carrier-protein] reductase [NADH] (Mycobacterium tuberculosis) (UniProt P9WGR1).
T1 sequence (whole entry): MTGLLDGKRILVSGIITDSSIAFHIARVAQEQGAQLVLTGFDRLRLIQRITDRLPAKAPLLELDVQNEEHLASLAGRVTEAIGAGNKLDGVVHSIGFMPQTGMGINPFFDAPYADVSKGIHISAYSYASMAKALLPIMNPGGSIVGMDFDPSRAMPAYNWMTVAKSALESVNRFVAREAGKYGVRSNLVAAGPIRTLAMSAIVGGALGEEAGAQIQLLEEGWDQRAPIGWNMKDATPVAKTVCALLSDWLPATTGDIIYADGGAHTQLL
The assay is described as follows: Inhibition of Mycobacterium tuberculosis recombinant InhA expressed in Escherichia coli using trans-2-dodecenoyl-coenzyme-A as substrate at 50 uM. In outline: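 Recombinant InhA was expressed in E. coli and purified. Reactions with DD-CoA substrate, NADH and inhibitor were run in 30 mM PIPES, 150 mM NaCl, pH 6.8, and started by adding InhA (100 nM final). Percent inhibition was calculated from initial velocity against a no-inhibitor control. Run in triplicate.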

Assay [2] has as its system Mycobacterium tuberculosis. Briefly: Antimycobacterial activity against Mycobacterium tuberculosis H37Rv by two-fold serial dilution method. The assay is classed as functional. In outline:
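A single colony was grown in complete Middlebrook 7H9 at 37 °C to exponential phase (about 10⁸ CFU/mL, OD600 0.8–1.0). Cultures were diluted to about 10⁷ CFU/mL and streaked onto plates with two-fold dilutions of compound. MIC is the minimal inhibitory concentration.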

Converted amounts (≈) assume the structure as drawn. The source made the active and inactive calls. No cut-off for these calls is given here.

A word on the inhibition: it is how much of the control response was suppressed. The term MIC denotes the lowest concentration that inhibits growth of the organism. As to `CCCCCCCCCCc1cn(Cc2cccc(OC)c2)nn1`, in assay [1], the inhibition is 20%. The compound further yielded an MIC in assay [2] greater than 4 µg/mL.

`CCCCCCc1cn(CCc2ccccc2)nn1`: the inhibition in assay [1] came out at 10%. Also, the lowest concentration to inhibit growth in assay [2] (MIC) was 10 µg/mL (≈ 38.9 µM).

For the compound `CCCCCCCCCCc1cn(CCc2ccccc2C)nn1`, in assay [1], the inhibition came out at 58%. The compound also registered a minimum inhibitory concentration (MIC) in assay [2] of 2 µg/mL (≈ 6.11 µM).

As for `CCCCCCCCCCCCn1cc(Cc2ccccc2)nn1`, in assay [1], the inhibition was 58%. The same compound yielded an MIC in assay [2] of 25 µg/mL (≈ 76.3 µM).

Regarding `CCCCCCCCCCCCn1cc(CCc2ccccc2)nn1`, the MIC in assay [2] is 0.5 µg/mL (≈ 1.46 µM).

Turning to `CCCCCCCCCCCCn1cc(COc2ccc(Cl)cc2Cl)nn1`, in assay [1], the inhibition was less than 5%. In assay [2], 4 µg/mL (≈ 9.7 µM) was the least that counted as inhibitory (MIC).

Turning to `CCCCCCCCCCc1cn(Cc2ccccc2)nn1`, the inhibition in assay [1] was found to be 44%. In assay [2], the MIC was greater than 4 µg/mL.

Consider `CCCCCCCCCCCCc1cn(CCc2ccccc2)nn1`, for which, in assay [1], the inhibition is 67%. Also, the lowest concentration to inhibit growth in assay [2] (MIC) was 4 µg/mL (≈ 11.7 µM).

Consider `CCCCCCCCCCCCn1cc(COc2ccc(Cl)cc2OC)nn1`, for which the inhibition in assay [1] was 35%. In assay [2], this compound came in with an MIC greater than 4 µg/mL.

As for `CCCCCCCCCCc1cn(CCc2ccccc2OC)nn1`, the inhibition in assay [1] was determined as 48%. The MIC in assay [2] was 2 µg/mL (≈ 5.82 µM).

Regarding `CCCCCCCCc1cn(CCc2ccccc2C)nn1`, the inhibition in assay [1] came to 37%. The compound further came in with an MIC in assay [2] of 2 µg/mL (≈ 6.68 µM).

As to `CCCCCCCCCCCCc1cn(Cc2ccccc2)nn1`, the inhibition in assay [1] came out at 52%. The compound further had an MIC in assay [2] greater than 4 µg/mL.

As to `CCCCCCCCn1cc(Cc2ccccc2)nn1`, the inhibition in assay [1] came out at 73%. Besides, the lowest concentration to inhibit growth in assay [2] (MIC) was 25 µg/mL (≈ 92.1 µM).

On to `CCCCCCc1cn(Cc2ccccc2)nn1`, for which the inhibition in assay [1] stood at 21%. The same compound gave an MIC in assay [2] of 25 µg/mL (≈ 103 µM).

In the case of `CCCCCCCCCCc1cn(Cc2cc(OC)cc(OC)c2)nn1`, the inhibition in assay [1] amounted to 24%. The same compound gave an MIC in assay [2] greater than 4 µg/mL.

Take `CCCCCCCCn1cc(-c2cccc(O)c2)nn1`: the inhibition entry in assay [1] was “inactive”.

`CCCCCCCCCn1cc(Cc2ccccc2)nn1`: in assay [1], the inhibition stood at 75%. In assay [2], this compound gave an MIC of 25 µg/mL (≈ 87.6 µM).

For the compound `CCCCCCCCCCc1cn(CCc2ccccc2)nn1`, the inhibition in assay [1] came to 43%. 4 µg/mL (≈ 12.8 µM) was the least that counted as inhibitory in assay [2] (MIC).

Consider `CCCCCCCCCCCCn1nncc1CCc1ccccc1`, for which the inhibition in assay [1] stood at 9%. The compound further returned an MIC in assay [2] greater than 4 µg/mL.

Take `CCCCCCCCn1cc(-c2cccc(C)c2)nn1`: in assay [1], the inhibition turned out to be 33%. The compound further gave an MIC in assay [2] greater than 4 µg/mL.

Regarding `CCCCCCCCCCCCc1cn(CCc2ccccc2OC)nn1`, the inhibition in assay [1] was found to be 61%. The MIC in assay [2] amounted to 2 µg/mL (≈ 5.38 µM).

Take `CCCCCCc1cn(Cc2cc(C)cc(C)c2)nn1`: the inhibition in assay [1] was found to be 19%.

Regarding `CCCCCCCCc1cn(Cc2ccccc2)nn1`, the inhibition in assay [1] was found to be 34%. Moreover, the minimal inhibitory concentration (MIC) in assay [2] is greater than 4 µg/mL.

For the compound `CCCCCCCCCCc1cn(Cc2cccc(Cl)c2)nn1`, the inhibition in assay [1] was 42%. Besides, 4 µg/mL (≈ 12 µM) was the least that counted as inhibitory in assay [2] (MIC).

In the case of `CCCCCCc1cn(Cc2cccc(OC)c2)nn1`, the inhibition result in assay [1] was “inactive”. This compound showed an MIC in assay [2] greater than 4 µg/mL.

Turning to `CCCCCCCCCCCCc1cn(CCc2ccc(OC)c(OC)c2)nn1`, the inhibition entry in assay [1] is “inactive”. In addition, the MIC in assay [2] was determined as 0.25 µg/mL (≈ 0.623 µM).

Take `CCCCCCCCCCc1cn(CCc2ccc(OC)c(OC)c2)nn1`: in assay [1], the inhibition was 21%. In assay [2], this compound registered an MIC of 2 µg/mL (≈ 5.35 µM).

Consider `CCCCCCCCCCCCn1cc(COc2ccccc2)nn1`, for which the inhibition in assay [1] came to 54%. This compound came in with an MIC in assay [2] of 2 µg/mL (≈ 5.82 µM).

`CCCCCCCCCCCCc1cn(Cc2cccc(OC)c2)nn1`: the inhibition in assay [1] was found to be 46%. This compound also returned an MIC in assay [2] of 4 µg/mL (≈ 11.2 µM).

Take `CCCCCCCCCCc1cnnn1CCc1ccccc1`: in assay [1], the inhibition came to 33%. In assay [2], this compound yielded a minimum inhibitory concentration (MIC) greater than 4 µg/mL.

Take `CCCCCCc1cn(Cc2cccc(Cl)c2)nn1`: the inhibition result in assay [1] was “inactive”. In addition, 4 µg/mL (≈ 14.4 µM) was the least that counted as inhibitory in assay [2] (MIC).

Source of the values: ChEMBL document CHEMBL2021808, “Chemical synthesis and biological evaluation of triazole derivatives as inhibitors of InhA and antituberculosis agents” (Eur J Med Chem, 2012).
